One assay relates to SK-OV-3. The assay can be described thus: Growth inhibition of human SKOV3 cells after 48 hrs by sulforhodamine B assay. Type of assay: functional. The following applies: SK-OV-3, 48 h. The method in brief:
(§1)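 NCI five-dose assay using 10-fold serial dilutions from 10^-8 to 10^-4 M, compound in DMSO. Cells exposed 48 h at 37 °C, 5% CO2, 100% humidity. Protein measured by sulforhodamine B staining at 515 nm, with time-zero, control and treated readings. GI50 is the concentration where [(Ti−Tz)/(C−Tz)]×100 = 50. It is reported as greater or less than the range bounds when not reached.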
Background: In SRB staining, fixed cells bind dye roughly in proportion to their protein.

For the next assay, the system named is A549. The assay can be described thus: Growth inhibition of human A549 cells after 48 hrs by sulforhodamine B assay. To be noted: A549, 48 h. The class given is functional. The method in brief:
as §1

The subject of a further assay is Malme-3M. The assay can be described thus: Growth inhibition of human MALME-3M cells after 48 hrs by sulforhodamine B assay. The class given is functional. In outline: as §1
The subject of the next assay is UO-31. The assay can be described thus: Growth inhibition of human UO31 cells after 48 hrs by sulforhodamine B assay. The class given is functional. The following applies: UO-31, 48 h. The method in brief:
as §1

For a further assay, the system named is 786-0. The assay can be described thus: Growth inhibition of human 786-0 cells after 48 hrs by sulforhodamine B assay. The class given is functional. To be noted: 786-0, 48 h. In outline: as §1
Assay [1] concerns HCT-116. The assay can be described thus: Growth inhibition of human HCT116 cells after 48 hrs by sulforhodamine B assay. Type of assay: functional. To be noted: HCT-116, 48 h. The method in brief:
as §1

The test system of another assay is TK-10. The assay can be described thus: Anticancer activity against human TK10 cells assessed as cell growth at 10^-5 M after 48 hrs by sulforhodamine B assay relative to control. The following applies: TK-10, 48 h.
A further assay concerns NCI-H322M. The assay can be described thus: Growth inhibition of human NCI-H322M cells after 48 hrs by sulforhodamine B assay. Type of assay: functional. The method in brief:
as §1

Another assay has as its system OVCAR-3. The assay can be described thus: Growth inhibition of human OVCAR3 cells after 48 hrs by sulforhodamine B assay. The class given is functional. To be noted: OVCAR-3, 48 h. In outline: as §1
The subject of another assay is RXF 393. The assay can be described thus: Growth inhibition of human RXF393 cells after 48 hrs by sulforhodamine B assay. The class given is functional. To be noted: RXF 393, 48 h. The method in brief: as §1
The next assay relates to NCI/ADR-RES. The assay can be described thus: Growth inhibition of human NCI/ADR-RES cells after 48 hrs by sulforhodamine B assay. The class given is functional. In outline:
as §1

In another assay the test system is LOX IMVI. The assay can be described thus: Growth inhibition of human LOXIMVI cells after 48 hrs by sulforhodamine B assay. The class given is functional. In outline:
as §1

A further assay relates to SF-295. The assay can be described thus: Growth inhibition of human SF295 cells after 48 hrs by sulforhodamine B assay. The class given is functional. To be noted: SF-295, 48 h. In outline:
as §1

A further assay concerns MDA-MB-231. The assay can be described thus: Growth inhibition of human MDA-MB-231 cells after 48 hrs by sulforhodamine B assay. Type of assay: functional. To be noted: MDA-MB-231, 48 h. In outline: as §1
In assay [2] the test system is HCT-116. The assay can be described thus: Anticancer activity against human HCT116 cells assessed as cell growth at 10^-5 M after 48 hrs by sulforhodamine B assay relative to control. To be noted: HCT-116, 48 h.
A further assay deals with SNB-75. The assay can be described thus: Growth inhibition of human SNB75 cells after 48 hrs by sulforhodamine B assay. Type of assay: functional. The following applies: SNB-75, 48 h. In outline:
as §1

For the next assay, the system named is OVCAR-8. The assay can be described thus: Growth inhibition of human OVCAR8 cells after 48 hrs by sulforhodamine B assay. The class given is functional. The following applies: OVCAR-8, 48 h. In outline: as §1
The next assay deals with NCI-H23. The assay can be described thus: Growth inhibition of human NCI-H23 cells after 48 hrs by sulforhodamine B assay. Type of assay: functional. The following applies: NCI-H23, 48 h. In outline: as §1
The subject of a further assay is NCI-H522. The assay can be described thus: Anticancer activity against human NCI-H522 cells assessed as cell growth at 10^-5 M after 48 hrs by sulforhodamine B assay relative to control. To be noted: NCI-H522, 48 h.
Assay [3] concerns DU-145. The assay can be described thus: Growth inhibition of human DU145 cells after 48 hrs by sulforhodamine B assay. Type of assay: functional. To be noted: DU-145, 48 h. The method in brief:
as §1

The next assay deals with SF-539. The assay can be described thus: Growth inhibition of human SF539 cells after 48 hrs by sulforhodamine B assay. Type of assay: functional. The following applies: SF-539, 48 h. The method in brief: as §1
A short description of assay [4]: Growth inhibition of human Hs 578T cells after 48 hrs by sulforhodamine B assay. The class given is functional. The method in brief: as §1
Another assay concerns OVCAR-4. The assay can be described thus: Growth inhibition of human OVCAR4 cells after 48 hrs by sulforhodamine B assay. Type of assay: functional. The following applies: OVCAR-4, 48 h. The method in brief:
as §1

For a further assay, the system named is SR. The assay can be described thus: Growth inhibition of human SR cells after 48 hrs by sulforhodamine B assay. Type of assay: functional. The method in brief:
as §1

For assay [5], the system named is DU-145. The assay can be described thus: Anticancer activity against human DU145 cells assessed as cell growth at 10^-5 M after 48 hrs by sulforhodamine B assay relative to control. The following applies: DU-145, 48 h.
A further assay deals with ACHN. The assay can be described thus: Anticancer activity against human ACHN cells assessed as cell growth at 10^-5 M after 48 hrs by sulforhodamine B assay relative to control.
The next assay concerns MDA-MB-435. The assay can be described thus: Anticancer activity against human MDA-MB-435 cells assessed as cell growth at 10^-5 M after 48 hrs by sulforhodamine B assay relative to control. To be noted: MDA-MB-435, 48 h.
The next assay has as its system UACC-62. The assay can be described thus: Anticancer activity against human UACC62 cells assessed as cell growth at 10^-5 M after 48 hrs by sulforhodamine B assay relative to control. To be noted: UACC-62, 48 h.
The subject of the next assay is HOP-92. The assay can be described thus: Anticancer activity against human HOP92 cells assessed as cell growth at 10^-5 M after 48 hrs by sulforhodamine B assay relative to control. The following applies: HOP-92, 48 h.
A further assay deals with MOLT-4. The assay can be described thus: Anticancer activity against human MOLT4 cells assessed as cell growth at 10^-5 M after 48 hrs by sulforhodamine B assay relative to control. The following applies: MOLT-4, 48 h.
In another assay the test system is CAKI-1. The assay can be described thus: Anticancer activity against human Caki1 cells assessed as cell growth at 10^-5 M after 48 hrs by sulforhodamine B assay relative to control. The following applies: CAKI-1, 48 h.
Where [6] appears, read: read-out: pLC50 (the source's name) (converted).

The record followed here is ChEMBL document CHEMBL1811815, “Synthesis of new pyrazole derivatives and their anticancer evaluation” (2010).

What is called GI50 is the concentration that inhibits growth by half. Lower therefore signals greater sensitivity of the cells.

The structures appear in SMILES notation. A value given as a limit tells only on which side of the number the result lay.

As for `O=C(NC(=S)Nc1cc(-c2ccc(Br)cc2)n[nH]1)c1ccccc1`, the GI50 in the assay on SK-OV-3 was 7.24 µM; with A549, 2.34 µM; in the assay on Malme-3M, 6.61 µM; in the assay on UO-31, 4.07 µM; in the assay on 786-0, 3.24 µM; in the assay with HCT-116 [1] it was 1.78 µM. The GI50 was 4.47 µM with NCI-H322M; 5.01 µM with OVCAR-3; 3.16 µM in the assay with RXF 393; 4.9 µM in the assay with NCI/ADR-RES; 5.5 µM in the assay on LOX IMVI; 9.77 µM in the assay with SF-295. Moreover, the GI50 with MDA-MB-231 was 3.8 µM; in the assay on SNB-75 it was 6.17 µM; in the assay with OVCAR-8, 4.68 µM; in the assay with NCI-H23, 9.33 µM; with DU-145 [3], 9.33 µM; in the assay with SF-539, 3.39 µM. Besides, the GI50 in [4] is 2.75 µM; in the assay with OVCAR-4, 4.27 µM; in the assay with SR it was 11.7 µM. Also, the CC50 in the assay with SK-OV-3 (setting [6]) was 52.5 µM; in the assay with A549 (setting [6]), 79.4 µM; in the assay with Malme-3M (setting [6]), more than 100 µM; in the assay on UO-31 (setting [6]) it was 85.1 µM; in the assay on 786-0 (setting [6]) it was 47.9 µM; with HCT-116 [1] (setting [6]), 24.5 µM. In addition, the CC50 in the assay on NCI-H322M (setting [6]) was more than 100 µM; with OVCAR-3 (setting [6]), 70.8 µM; with RXF 393 (setting [6]), 47.9 µM; in the assay with NCI/ADR-RES (setting [6]), more than 100 µM; with LOX IMVI (setting [6]), more than 100 µM; in the assay on SF-295 (setting [6]), more than 100 µM. For the same compound, the CC50 was more than 100 µM in the assay with MDA-MB-231 (setting [6]); 89.1 µM in the assay on SNB-75 (setting [6]); 69.2 µM in the assay with OVCAR-8 (setting [6]); more than 100 µM in the assay on NCI-H23 (read-out: pLC50 (converted)); more than 100 µM in the assay with DU-145 [3] (setting [6]); more than 100 µM in the assay with SF-539 (setting [6]). Also, the CC50 (in [4] (setting [6]); with OVCAR-4 (setting [6]); with SR (setting [6])) was more than 100 µM in each case. Besides, the TGI is 21.9 µM in the assay with SK-OV-3 (read-out: pTGI (converted)); 14.1 µM in the assay on A549 (read-out: pTGI (converted)); 91.2 µM in the assay on Malme-3M (read-out: pTGI (converted)); 21.4 µM in the assay with UO-31 (read-out: pTGI (converted)); 11.7 µM in the assay with 786-0 (read-out: pTGI (converted)); 4.79 µM in the assay with HCT-116 [1] (read-out: pTGI (converted)). The TGI in the assay on NCI-H322M (read-out: pTGI (converted)) is 44.7 µM; in the assay with OVCAR-3 (read-out: pTGI (converted)) it was 20.4 µM; with RXF 393 (read-out: pTGI (converted)) it was 15.1 µM; with NCI/ADR-RES (read-out: pTGI (converted)) it was 63.1 µM; in the assay with LOX IMVI (read-out: pTGI), more than 100 µM; with SF-295 (read-out: pTGI (converted)) it was 36.3 µM. The TGI in the assay on MDA-MB-231 (read-out: pTGI (converted)) was 22.4 µM; with SNB-75 (read-out: pTGI (converted)) it was 26.9 µM; with OVCAR-8 (read-out: pTGI (converted)) it was 20.9 µM; in the assay with NCI-H23 (read-out: pTGI (converted)), 50.1 µM; in the assay with DU-145 [3] (read-out: pTGI), more than 100 µM; with SF-539 (read-out: pTGI), more than 100 µM. Moreover, the TGI in assay [4] (read-out: pTGI (converted)) is 33.9 µM; in the assay with OVCAR-4 (read-out: pTGI (converted)), 24 µM; in the assay on SR (read-out: pTGI (converted)), 40.7 µM. The growth, % of control at 10 µM was -19.9% in the assay on TK-10, 1% with HCT-116 [2] and 8.9% in the assay on NCI-H522.

For `Cc1cs/c(=N\C(=O)c2cnn(C)c2)n1-c1ccc(Cl)cc1`, the results for the growth, % of control at 10 µM in the assay on DU-145 [5] and with ACHN were 0.3% and -11.8%, respectively.

Consider `Cc1cs/c(=N\C(=O)c2cnn(C)c2)n1-c1ccccc1`, for which the growth, % of control at 10 µM in the assay with DU-145 [5] was 1.6%; with ACHN it was -15.7%.

For `Cc1cc(NC(=S)NC(=O)c2ccccc2)n(-c2ccccc2)n1`, the growth, % of control at 10 µM in the assay on MDA-MB-435 came to 22.6%.

Regarding `Cn1cc(C(=O)NC(=S)Nc2ccc(Cl)cc2)cn1`, the growth, % of control at 10 µM in the assay on NCI-H522 stood at 47.2%.

Turning to `Cc1ccc(NC(=S)NC(=O)c2cnn(C)c2)cc1`, the growth, % of control at 10 µM with NCI-H522 came to 62.5%.

`Cn1cc(C(=O)NC(=S)Nc2ccc(Cl)cc2Cl)cn1`: the growth, % of control at 10 µM in the assay on UACC-62 stood at 79.7%.

On to `COc1ccc(NC(=S)NC(=O)c2cnn(C)c2)cc1`, for which the growth, % of control at 10 µM in the assay on HOP-92 came to 68.7%.

`Cc1cccc(C)c1NC(=S)NC(=O)c1cnn(C)c1`: in the assay on MOLT-4, the growth, % of control at 10 µM worked out at 40.5%.

As for `Cn1cc(C(=O)NC(=S)Nc2c(Cl)cccc2Cl)cn1`, the growth, % of control at 10 µM with CAKI-1 worked out at 69.7%.
